Assay results gathered from unrelated publications.
Lines come from different studies, so protocols differ.
Target: Serine/threonine-protein kinase 32C (STK32C, Homo sapiens, UniProt Q86UX6)

`C[C@@H]1CN(c2cc(-c3nn(C)c4ccc(OC5(C)CC5)cc34)ncn2)C[C@H](C)O1` has a remaining binding of 100% (cell-free assay; competition with immobilised ligand; 1 µM).
For `C[C@@H]1CCN(c2nccc(-c3cnn4ncccc34)n2)C1`, the remaining binding was 83% (binding; 1 µM).
`COc1ncc2cc3ccccc3nc2c1C#N` has a remaining binding of 100% (cell-free assay; competition with immobilised ligand; 5 µM).
`CNC(=O)[C@@H]1CC[C@@H](n2c(-c3ccc4cnccc4c3)nc3ccc(C(=O)NCc4cccc(C(N)=O)c4)cc32)C1` has a remaining binding of 93% (binding; competition with immobilised ligand; 1 µM).
With `N[C@H]1CCN(c2nccc(-c3cnn4ncccc34)n2)C1` the remaining binding was 97% (binding; 1 µM).
With `Nc1ncc2c(n1)-c1c([nH]c3ccc(C#CC4CC4)cc13)CCCC2` the remaining binding was 100% (binding; competition with immobilised ligand; 1 µM).
For `CC(=O)N1CCC(c2ccc(C(=O)NC(=N)N)cc2C(F)(F)F)CC1`, the remaining binding was 100% (cell-free assay; competition with immobilised ligand; 1 µM).
For `C[C@@H]1CN(c2ccc3ncc(-c4ccc5[nH]nc(C6CC6)c5c4)n3n2)C[C@H](C)O1`, the remaining binding was 100% (binding; competition with immobilised ligand; 0.5 µM).
For `COc1cc(-c2cn(C3CCc4c(F)cccc4N(CC(F)(F)F)C3=O)nn2)ccc1-n1cnc(C)c1` (centres unmarked), the remaining binding was 100% (cell-free assay; competition with immobilised ligand; 1 µM).
With `c1cnn2ncc(-c3ccnc(N4CCC45COC5)n3)c2c1` the remaining binding was 68% (binding; 1 µM).
For `O=C(c1ccc(Nc2ncc(Cl)c(-c3cc4ccccc4s3)n2)cc1)N1CCC(N2CCCC2)CC1`, the remaining binding was 100% (binding; competition with immobilised ligand; 1 µM).
The remaining binding of `O=C(N[C@H]1CCCCC/C=C\C2C[C@@]2(C(=O)O)NC(=O)[C@@H]2C[C@@H](Oc3ccncc3)CN2C1=O)OC1CCCC1` (some centres unmarked) is reported as 100% (binding; competition with immobilised ligand; 1 µM).
`CN(c1nccc(-c2cnn3ncccc23)n1)C1CC1` gave a remaining binding of 70% (binding; 1 µM).
With `O=C(c1ccc(Nc2nccc(-c3cc4ccccc4s3)n2)cc1)N1CCC(N2CCCC2)CC1` the remaining binding was 100% (binding; competition with immobilised ligand; 1 µM).
`CN(C)c1ncc(F)c(-c2cnn3ncccc23)n1` gave a remaining binding of 87% (binding; 1 µM).
The remaining binding of `CS(=O)(=O)N1CCCC(NC(=O)[C@H](CCC2CCCCC2)NC(=O)c2ccc(CNc3ncnc4c3nnn4-c3ccccc3)cc2)C1` (some centres unmarked) is reported as 100% (cell-free assay; competition with immobilised ligand; 0.1 µM).
With `C[C@@H](c1ccc(-n2cnc3c(N)ncnc32)cc1)N1CCc2nn(C)c(Cc3ccccc3)c2C1=O` the remaining binding was 89% (binding; competition with immobilised ligand; 0.1 µM).
